# Shown is part of a subset that was picked to be rich in hits.
# L major viab: Leishmania major promastigote growth inhibition, primary screen; Leishmania major promastigotes, resazurin fluorescence viability; AID 1063, 2008; inhibition, % at 10 µM; hit rate 9% among 200,000; in the data active = inhibition above about 50%;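 note: promastigotes grown with compound for 44 hours at 28 °C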
# Mdm2 ligase inh: MDM2-luciferase reporter signal enhancers, primary screen, MDM2 E3 ligase inhibitor project, cell-based, luminescence, 1536-well; cell-based MDM2 ubiquitination luciferase reporter, 2 h; 0 = plate control, 100 = twice control, blank-subtracted; hit rate 0.11% among 210,000; signal enhancement, % at 5 µM;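 active = signal enhancement of 30% or more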;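 note: luminescence tracks abundance of the self-degrading MDM2-luciferase fusion protein; higher signal means inhibition of MDM2 E3 ligase activity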
#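 system = mammalian cells stably expressing self-ubiquitinating, self-degrading MDM2 E3–luciferase fusion | quantity = 2000 cells per well seeded | incubation = 4 h cell settling then 2 h compound exposure, 37 °C | signal = SteadyLite luminescence, 15 min reagent step | benchmarks = plate control and blank wells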
# S1P4 antag: S1P4 receptor antagonists, primary screen, cell-based; S1P4-expressing cells, antagonist mode, reporter read-out; inhibition, % at 4.98 µM; hit rate 0.26% among 220,000; AID 1510, 2009; in the data active = inhibition above about 29%;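 note: 0% = wells stimulated with agonist and 100% = vehicle wells without agonist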
# S1P3 antag: S1P3 receptor antagonists, primary screen, cell-based; Sphingosine 1-phosphate receptor 3 (Homo sapiens), Q99500; AID 485, 2006; CHO S1P3 NFAT-BLA reporter, FRET fluorescence, antagonist mode; inhibition, % at 4.98 µM; hit rate 0.27% among 170,000;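 active = inhibition above the plate cutoff, the mean inhibition of test wells on that plate plus 3 SD, cut at about 28% in these data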;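 note: cells challenged with S1P at its EC80 of 0.8 µM; blue over green emission ratio from cleaved BLA substrate after 4 h stimulation; 0% = S1P-stimulated wells and 100% = unstimulated DMSO-only wells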
# Target sequence (Q99500 whole entry, looked up): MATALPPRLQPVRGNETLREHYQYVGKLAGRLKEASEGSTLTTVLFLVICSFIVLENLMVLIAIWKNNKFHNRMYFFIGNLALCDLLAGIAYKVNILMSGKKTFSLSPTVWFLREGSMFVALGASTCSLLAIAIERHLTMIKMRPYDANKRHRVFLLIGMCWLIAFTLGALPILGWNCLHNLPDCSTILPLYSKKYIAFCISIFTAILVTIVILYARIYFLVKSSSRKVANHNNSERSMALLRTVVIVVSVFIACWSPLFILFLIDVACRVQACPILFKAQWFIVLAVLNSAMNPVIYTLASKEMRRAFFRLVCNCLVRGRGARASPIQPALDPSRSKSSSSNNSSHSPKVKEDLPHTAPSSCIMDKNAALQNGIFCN
# S1P4 agonist: S1P4 receptor agonists, primary screen, cell-based | AID 1509, 2009 | S1P4-expressing cell line, agonist reporter assay | hit rate 0.35% among 220,000 | activation, % at 4.98 µM | Sphingosine 1-phosphate receptor 4 (Homo sapiens), O95977; in the data active = activation above about 11%;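 note: 0% = DMSO vehicle and 100% = reference agonist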
# The depositor's hits bear a star; / = not tested or not shown.
SMILES,L major viab,Mdm2 ligase inh,S1P4 antag,S1P3 antag,S1P4 agonist
CC(C)(C)C(=O)/C(=C\c1ccc([N+](=O)[O-])cc1)n1cncn1,100.3*,-20.7,54.8*,/,-0.2
O=C(N1CCN(c2ccccc2)CC1)C1(c2cccs2)CCOCC1,-0.7,-12.4,-2.6,-4.2,-0.1
CC1(C)Cc2c(cnn2-c2ccccc2)-c2c1c1ccccc1n2CC(O)CCl (configuration not stated),100.4*,-1.8,-43.9,/,-0.1
CCC(C)NC(=O)CSc1nc2c(sc3ccccc32)c(=O)n1CCCN1CCOCC1 (configuration not stated),19.6,-22.5,-20.1,/,-2.6
CC1CCCC(C)N1CC(O)COc1ccc(Cl)cc1 (configuration not stated),48.1,-1.6,-0.1,11.9,2.2
O=C(NCc1cccs1)C1CCCN1C(=O)Nc1ccc(F)cc1 (configuration not stated),/,/,-10.9,-11.6,0.5
O=C(NC1CCCCC1)C(=S)N1CCOCC1,0.0,-0.2,-8.0,-5.1,0.9
CC(=O)Nc1cccc(-c2nc3ccccc3c(=O)o2)c1,-6.5,-3.7,-15.7,83.6*,-0.3
Cc1cccc(N2CCC(N3CCN(C4CCCCC4)C(CCO)C3)CC2)c1C (configuration not stated),88.3*,-12.7,-15.5,-1.2,1.1
O=S(=O)(c1ccccc1F)N(Cc1ccco1)Cc1nnc(-c2ccccc2Br)o1,65.1*,-6.8,7.8,-9.3,0.9
CC(C)C(=O)NC(c1ccccc1Cl)c1c(O)ccc2ccccc12 (configuration not stated),99.1*,-2.2,16.9,/,3.6
COC(=O)c1cc2ccsc2n1Cc1nc(-c2ccc(Cl)cc2)oc1C,99.0*,-11.2,9.7,/,2.5
O=C(COC(=O)C1c2ccccc2Oc2ccccc21)NC1CCS(=O)(=O)C1 (configuration not stated),4.3,-8.3,-22.1,-0.8,3.3
CCC(=O)NC(c1ccc([N+](=O)[O-])cc1)c1c(O)ccc2ccccc12 (configuration not stated),69.3*,-3.5,-6.3,/,0.5
N#Cc1c(/N=C/c2cccs2)sc2c1CCCCC2,4.4,-15.0,-17.2,56.9*,1.6
O=C(c1ccccc1)N1CCN(C(=S)NCc2ccc3c(c2)OCO3)CC1,-7.8,11.8,-6.3,0.9,0.5
COc1ccc(OCC(=O)N(Cc2ccco2)C2CCS(=O)(=O)C2)cc1 (configuration not stated),/,-10.1,-5.0,-16.9,-0.1
Cc1cccc(NC(=O)CSc2nnc(CNC(=O)c3ccc(S(=O)(=O)N(C)C)cc3)n2-c2ccccc2)c1,54.7*,-3.9,-21.5,-9.5,2.2
O=S(=O)(Cc1ccccc1)NCC1CCCN(Cc2ccc(F)c(F)c2)C1 (configuration not stated),89.8*,-8.8,3.7,-9.7,1.7
O=C1CC(c2ccccc2F)c2cc3c(cc2N1)CCC3 (configuration not stated),96.9*,9.6,-4.1,/,0.8
O=S(=O)(Nc1cccnc1)c1ccc(Cl)c(C(F)(F)F)c1,-9.6,-6.5,-14.5,-18.4,0.8
Cc1ccc(Nc2nc(N/N=C\c3ccc4c(c3)OCO4)nc(N3CCOCC3)n2)cc1,54.0*,-19.8,1.1,-0.7,1.3
CS(=O)(=O)N(CCc1ccccc1)CC(=O)NCc1cccnc1,-1.7,3.0,-8.3,-12.8,-1.7
COc1cccc(-c2cc3nc(-c4ccccc4)cc(N4CCC5(CC4)OCCO5)n3n2)c1,63.1*,-3.5,-4.8,/,0.7
CC(C)(C)c1ccc(/C=C/C(=O)Nc2ccncc2)cc1,87.7*,-5.2,-27.9,-19.6,-1.6
Cc1ccc(Cl)cc1N(CC(=O)Nc1cccc(N(C)S(C)(=O)=O)c1)S(C)(=O)=O,2.8,-8.8,-1.2,2.9,1.9
COc1ccc(/C=N/Nc2nc(Nc3ccccc3)nc(N3CCCC3)n2)cc1,12.3,-8.7,-20.8,-0.1,0.5
C[C@@H]1CC=C[C@H]2[C@H]1C(=O)N(Cc1ccccc1)[C@H]2c1ccc(/C=C/c2ccccc2)cc1F,/,6.6,/,/,/
O=C(CCN1CCC(c2cccs2)=N1)c1cccs1,/,-8.9,5.8,2.8,1.2
O=C(Nc1ccc(Cl)cc1)N1CCCC1,96.0*,18.7,-9.6,-40.1,-0.2

# Compound activity: PubChem, several laboratories
